According to PMC9907348 (Molecular Pharmaceutics, 2023):

Test: Intravital two-photon microscopy of renal disposition
Assay type: in vivo, Munich Wistar Frömter rats
Details: rat; for course of subapical brush border fluorescence / vascular fluorescence after infusion: single iv bolus ∼300 μg/kg; for course of subapical brush border fluorescence: infusion movie ∼2 min 10 s to 300 s
Procedure, shortened: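 Munich Wistar Frömter rats (9–12 weeks), fed ad libitum, with temperature monitored. Outer-cortex glomeruli with visible S1 proximal tubule openings were marked before a bolus of TAMRA- or TAMRA/QSY7-labelled peptide via an indwelling jugular line. 40 kDa FITC-dextran outlined the brush border. Two-photon excitation was at 800 nm (2.0% transmissivity), imaging for ~60 min. Fluorescence was measured over capillary-loop and subapical brush border regions.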

[1] = iv, intravital two-photon microscopy
[2] = intravital two-photon microscopy
[3] = iv, postinjection, 40 kDa FITC-dextran given just before

Substance | glomerular filtration [1] | proximal tubule (PTEC) binding and endocytosis [1] | course of subapical brush border fluorescence | vascular fluorescence after infusion [2] | time at which fluorescence was detected within apical vesicular arrangements [3] | time at which fluorescence within apical vesicular arrangements became marked [3]
5-TAMRA exenatide [TAMRA-Ex] | rapid glomerular filtration | rapid and extensive proximal tubule binding and endocytosis | rapid appearance | immediate and pronounced detection of fluorescence |  | 
5-TAMRA-QSY7 exenatide [FRET-Ex] |  |  | protracted linear increase | virtually undetectable | ≤ 80 s | ≤ 200 s
